Six molecules from article PMC2212267 (The Journal of Experimental Medicine, 1998) can be followed below.

Where no end group is shown, it is not given here. 5,6‑carboxyfluorescein = 5,6-carboxyfluorescein Where only a bound is given, the exact number is not on record here.

Assay [1] deals with T1, I-A^u (Mus musculus, UniProt P06344+P14438).
T1 sequence (P14438 1-227): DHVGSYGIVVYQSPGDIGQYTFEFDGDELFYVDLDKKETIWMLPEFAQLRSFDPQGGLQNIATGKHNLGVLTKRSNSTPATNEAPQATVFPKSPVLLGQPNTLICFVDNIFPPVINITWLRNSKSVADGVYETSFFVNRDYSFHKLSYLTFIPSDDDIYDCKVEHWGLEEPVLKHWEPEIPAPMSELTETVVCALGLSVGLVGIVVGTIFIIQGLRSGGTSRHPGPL
T1 sequence (P06344 28-263): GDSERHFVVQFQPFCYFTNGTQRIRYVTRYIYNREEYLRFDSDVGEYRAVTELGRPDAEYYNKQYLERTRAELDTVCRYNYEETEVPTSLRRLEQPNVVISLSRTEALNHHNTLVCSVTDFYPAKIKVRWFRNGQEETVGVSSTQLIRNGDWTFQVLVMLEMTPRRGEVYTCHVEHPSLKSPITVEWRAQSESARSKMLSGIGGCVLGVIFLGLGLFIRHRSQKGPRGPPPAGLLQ
The assay can be described thus: Peptide dissociation kinetics from purified MHC protein. It counts as binding. As to conditions: fluorescein-labeled peptide, pH 5.3, 37°C, HPSEC; Fig. 4 b. On the technique in general: SEC sorts molecules by how far they enter the pores of the column.

Assay [2] concerns MBP-responsive T cell lines. The experiment in a line: Proliferation responses of MBP-responsive T cell lines. Type of assay: cell-based. As to conditions: unpublished data (Rabinowitz, J.D.).
The target in the next assay is I-A^k (Mus musculus, UniProt P01910+P06343). The assay can be described thus: FACS binding of biotinylated MBP peptides to live L cell transfectants. Conditions: β9 mutant I-A^k H9V; among 4A, 4E, 4Y; Fig. 1 a. In outline: (§1)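 Live L cell transfectants (wild-type or β9-mutant I-A, 5 × 10^5 cells) washed, then incubated 4 h at 37°C, 7% CO2 with 200 μM biotinylated MBP analogue in RPMI 1640/1% BSA. Washed twice, then streptavidin–Quantum red/PE for 20 min on ice. MHC level read with FITC anti-Aβk,u mAb 10-2.16; propidium iodide viability stain. Net binding is mean fluorescence minus nontransfected L cells plus peptide, divided by FITC signal, then normalized to 4A peptide on wild-type transfectant.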
I-A^k, sequence (P01910 24-256): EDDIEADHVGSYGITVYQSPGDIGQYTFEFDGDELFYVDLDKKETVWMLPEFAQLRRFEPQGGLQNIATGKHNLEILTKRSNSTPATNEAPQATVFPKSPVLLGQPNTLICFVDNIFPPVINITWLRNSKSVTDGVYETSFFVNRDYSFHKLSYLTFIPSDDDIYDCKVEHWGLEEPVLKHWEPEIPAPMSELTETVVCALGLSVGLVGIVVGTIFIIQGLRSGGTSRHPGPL
I-A^k, sequence (P06343 28-263): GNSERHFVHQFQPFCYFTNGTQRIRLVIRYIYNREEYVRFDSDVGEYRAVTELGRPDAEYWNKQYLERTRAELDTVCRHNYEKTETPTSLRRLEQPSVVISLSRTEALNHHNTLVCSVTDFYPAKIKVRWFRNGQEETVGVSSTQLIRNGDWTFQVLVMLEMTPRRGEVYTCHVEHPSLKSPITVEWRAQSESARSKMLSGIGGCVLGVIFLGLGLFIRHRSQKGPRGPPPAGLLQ
On the technique in general: Flow cytometry measures light scatter and fluorescence of single cells or particles in a stream.

In assay [3] the target is T1, I-A^u. The description is as above. Conditions: wild-type I-A^u; among 4A, 4E, 4Y; Fig. 1 a. Put shortly:
as §1

For assay [4], the target named is I-A^u class II MHC protein, purified (mouse). The assay can be described thus: peptide dissociation kinetics followed by HPSEC with fluorescence detection.
The target of assay [5] is I-A^k class II MHC protein, wild type, on L cell transfectants (mouse). The experiment in a line: flow cytometry on cells.

On to ISQAVAASQKRPSQRSKY [ova-MBP], for which the “slower dissociation from I-A^u than wild-type MBP Ac1-12” value on I-A^u [1] is approximately 80 fold. In assay [2], the “proliferation responses of a series of MBP-responsive T cell lines” value is recorded as “abrogated proliferation responses”.

“4Y: MBP peptide with residue 4 lysine replaced with tyrosine (Ac-ASQYRPSQRHGSK-biotin)”: the “peptide preference of I-A^k H9V in FACS binding” value with I-A^k is on record as “prefers”. For the same molecule, the “peptide preference of I-A^u in FACS binding” value with I-A^u [3] was “prefers”.

In the case of ISQAVAASQYRPSQRSKY [ova-MBP K4Y], in assay [2], the “proliferation responses of a series of MBP-responsive T cell lines” value was “abrogated proliferation responses”.

As for {5,6‑carboxyfluorescein}-ISQAVAASQYRPSQRSKY [ova-MBP K4Y, fluorescein-labelled], in assay [4], the dissociation half-time (t 1/2) was more than 200 h and the fold increase in stability of binding over wild-type MBP is more than 1000 fold.

With {5,6‑carboxyfluorescein}-ISQAVAASQKRPSQRSKY [ova-MBP (NH2-terminally extended MBP peptide), fluorescein-labelled], the fold slower dissociation than wild-type MBP Ac1-12 in assay [4] came to 80 fold.

In assay [5], Ac-ASQERPSQRHGSK-biotin [biotinylated MBP Ac1-13 K4E (rat MBP sequence)] had a fold improvement of binding over MBP Ac1-11 4A of 2 fold and a fold improvement of binding over wild-type MBP of more than 20 fold.
